Experimental data published in ChEMBL document CHEMBL4177556, “Novel 5-HT7R antagonists, arylsulfonamide derivatives of (aryloxy)propyl piperidines: Add-on effect to the antidepressant activity of SSRI and DRI, and pro-cognitive profile” (Bioorg Med Chem, 2017).
One block for each compound: values may come before it. Calls of active or inactive are those of the source.

Key:
[1] = target: Adrenergic receptor alpha-1 (Homo sapiens) (UniProt P35348+P25100+P35368); experiment: Binding affinity to alpha1-adrenergic receptor (unknown origin) at 1 uM relative to control; assay type: protein assay
Method in brief: (§1)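 Transporter and α1-adrenergic binding run externally by Eurofins Cerep using their standard protocols. Reported as % inhibition of control specific binding.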

[2] = tested on: Mus musculus; experiment: Antidepressant-like activity in C57BL/6J mouse assessed as increase in force of fights at 2.5 mg/kg measured during 6 mins session by tail suspension test; assay type: functional, organism-based
Method in brief: (§2)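 Male C57BL/6J mice (22–26 g), 7–9 per group. Compound in distilled water, i.p. at 10 ml/kg, 60 min before test. Mice suspended by tail from a strain-gauge hook for 6 min. Struggling episodes, average event force and immobility (force below 0.20 N threshold) recorded automatically. One-way ANOVA with Bonferroni; mean ± SEM.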

[3] = tested on: Mus musculus; experiment: Antidepressant-like activity in C57BL/6J mouse assessed as decrease in immobility time at 2.5 mg/kg measured during 6 mins session by tail suspension test; assay type: functional, organism-based; method in brief: as §2
[4] = target: T1, 5-hydroxytryptamine receptor 1A (Homo sapiens, UniProt P08908); experiment: Displacement of [3H]-8-OH-DPAT from human 5-HT1A receptor expressed in HEK293 or CHO-K1 cells after 1 hr by microbeta counting analysis; assay type: cell-based
T1 sequence (P08908 whole entry): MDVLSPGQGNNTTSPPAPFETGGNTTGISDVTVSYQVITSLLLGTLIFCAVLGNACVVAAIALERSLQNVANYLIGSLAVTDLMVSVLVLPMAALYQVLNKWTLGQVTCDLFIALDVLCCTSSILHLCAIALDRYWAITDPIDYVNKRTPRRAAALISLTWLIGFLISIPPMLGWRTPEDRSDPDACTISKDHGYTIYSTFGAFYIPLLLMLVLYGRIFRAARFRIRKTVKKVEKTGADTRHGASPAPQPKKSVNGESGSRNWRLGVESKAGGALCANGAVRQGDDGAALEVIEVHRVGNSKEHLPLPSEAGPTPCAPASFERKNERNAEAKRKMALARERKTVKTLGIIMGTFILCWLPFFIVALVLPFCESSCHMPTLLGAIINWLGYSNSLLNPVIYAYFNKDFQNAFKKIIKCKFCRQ
Method in brief: (§3)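 Membranes from stably transfected HEK293 or CHO-K1 cells, homogenized, centrifuged twice at 35,000g, with 15 min at 37 °C in between. Receptor-specific Tris-HCl buffers with MgCl2, plus EDTA, pargyline or ascorbate as applicable. Incubated 1 h at 37 °C (5-HT1A at room temperature), filtered, and bound radioactivity counted.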

[5] = tested on: Mus musculus; experiment: Antidepressant-like activity in Swiss albino mouse assessed as decrease in immobility time at 0.312 mg/kg cotreated with 1.25 mg/kg of bupropion measured during last 4 mins of 6 mins test by forced swim test; assay type: functional, organism-based
Method in brief: (§4)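 Male Swiss albino mice, 7–10 per group. Test compound (i.p., 60 min pre-test) co-given with reboxetine or bupropion (60 min) or escitalopram (30 min), all in distilled water at 10 ml/kg. Placed in a water cylinder (10 cm water, 23–25 °C) for 6 min; immobility scored over the last 4 min by a blinded observer. Two-way ANOVA with Bonferroni.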

[6] = organism: Homo sapiens; experiment: Selectivity ratio of Ki for human 5-HT1A receptor to Ki for human 5-HT7b receptor
[7] = target: T2, 5-hydroxytryptamine receptor 7 (Homo sapiens, UniProt P34969); experiment: Displacement of [3H]-5-CT from human 5-HT7b receptor expressed in HEK293 cells after 1 hr by microbeta counting analysis; assay type: cell-based; method in brief: as §3
T2 sequence (P34969 whole entry): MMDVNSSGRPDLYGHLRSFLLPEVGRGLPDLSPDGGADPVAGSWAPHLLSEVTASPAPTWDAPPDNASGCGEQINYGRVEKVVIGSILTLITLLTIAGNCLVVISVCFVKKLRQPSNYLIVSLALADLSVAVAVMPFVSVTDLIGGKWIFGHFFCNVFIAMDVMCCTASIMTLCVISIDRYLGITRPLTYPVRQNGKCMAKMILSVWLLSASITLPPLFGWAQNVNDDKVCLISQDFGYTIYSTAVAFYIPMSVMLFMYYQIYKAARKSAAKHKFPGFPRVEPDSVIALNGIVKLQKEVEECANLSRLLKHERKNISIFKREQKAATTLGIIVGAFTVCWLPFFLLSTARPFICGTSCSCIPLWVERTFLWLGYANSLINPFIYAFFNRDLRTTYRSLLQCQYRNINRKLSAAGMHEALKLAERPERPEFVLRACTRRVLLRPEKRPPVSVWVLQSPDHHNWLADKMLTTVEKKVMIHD

[8] = tested on: Mus musculus; experiment: Toxicity in mouse assessed as effect on spontaneous locomotory activity at 0.312 to 2.5 mg/kg, ip administered 60 mins prior to testing measured for 6 mins; assay type: organism-based; settings: in vivo, 0.1 h
Method in brief: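 Swiss albino or C57BL/6J mice habituated 30 min in activity cages. Ambulation counted from 2–6 min (matching the swim test) or over 6 min (matching the tail suspension test) with an infrared multi-channel activity monitor. Dosing i.p. as for the behavioral tests.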

[9] = tested on: Mus musculus; experiment: Antidepressant-like activity in C57BL/6J mouse assessed as increase in number of fight episodes at 0.625 to 1.25 mg/kg measured during 6 mins session by tail suspension test; assay type: functional, organism-based; method in brief: as §2
[10] = tested on: Mus musculus; experiment: Antidepressant-like activity in Swiss albino mouse assessed as decrease in immobility time at 0.625 to 2.5 mg/kg measured during last 4 mins of 6 mins test by forced swim test relative to control; assay type: functional; design: scale not given: the % may be the effect or the level left
Method in brief: (§5)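 Porsolt swim test in male Swiss albino mice (22–26 g), 7–10 per dose, each used once, run 09:00–14:00 by a blinded observer. Drugs in distilled water, i.p. at 10 ml/kg: escitalopram 30 min before test, others 60 min. Immobility scored during the last 4 min of a 6 min swim at 23–25 °C. One-way ANOVA with Bonferroni vs vehicle.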

[11] = tested on: Mus musculus; experiment: Antidepressant-like activity in Swiss albino mouse assessed as decrease in immobility time at 0.312 mg/kg cotreated with 0.625 mg/kg of escitalopram measured during last 4 mins of 6 mins test by forced swim test relative to control; assay type: functional; design: scale not given: the % may be the effect or the level left; method in brief: as §4
[12] = target: 5-hydroxytryptamine receptor 6 (Homo sapiens, UniProt P50406); experiment: Displacement of [3H]-LSD from human 5-HT6 receptor expressed in HEK293 or CHO-K1 cells after 1 hr by microbeta counting analysis; assay type: cell-based; method in brief: as §3
5-hydroxytryptamine receptor 6, sequence (P50406 whole entry): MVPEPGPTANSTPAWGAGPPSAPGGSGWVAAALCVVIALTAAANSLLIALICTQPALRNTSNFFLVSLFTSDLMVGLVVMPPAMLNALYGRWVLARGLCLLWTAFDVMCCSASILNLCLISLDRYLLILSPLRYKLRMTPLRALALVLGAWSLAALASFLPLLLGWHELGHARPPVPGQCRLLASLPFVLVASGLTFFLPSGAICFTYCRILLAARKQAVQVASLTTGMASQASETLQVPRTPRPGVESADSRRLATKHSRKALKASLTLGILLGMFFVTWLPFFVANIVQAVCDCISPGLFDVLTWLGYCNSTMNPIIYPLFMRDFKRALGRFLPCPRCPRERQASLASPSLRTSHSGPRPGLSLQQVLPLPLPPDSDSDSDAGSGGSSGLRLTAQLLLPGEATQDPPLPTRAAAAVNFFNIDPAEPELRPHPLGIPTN

[13] = target: 5-hydroxytryptamine receptor 2A (Homo sapiens, UniProt P28223); experiment: Displacement of [3H]-Ketanserin from human 5-HT2A receptor expressed in HEK293 or CHO-K1 cells after 1 hr by microbeta counting analysis; assay type: cell-based; method in brief: as §3
5-hydroxytryptamine receptor 2A, sequence (P28223 whole entry): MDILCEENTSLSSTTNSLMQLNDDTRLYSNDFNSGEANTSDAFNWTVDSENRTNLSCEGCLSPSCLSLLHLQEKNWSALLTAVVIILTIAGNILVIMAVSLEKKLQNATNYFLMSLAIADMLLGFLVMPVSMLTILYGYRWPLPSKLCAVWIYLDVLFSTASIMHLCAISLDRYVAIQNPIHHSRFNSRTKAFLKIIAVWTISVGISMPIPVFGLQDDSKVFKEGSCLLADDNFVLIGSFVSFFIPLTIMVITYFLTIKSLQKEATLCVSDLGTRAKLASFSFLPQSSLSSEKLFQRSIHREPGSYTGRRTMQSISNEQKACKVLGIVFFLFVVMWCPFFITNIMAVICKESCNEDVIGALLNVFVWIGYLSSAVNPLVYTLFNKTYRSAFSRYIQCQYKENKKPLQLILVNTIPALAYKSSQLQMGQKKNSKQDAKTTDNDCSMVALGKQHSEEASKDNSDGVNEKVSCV

[14] = tested on: Mus musculus; experiment: Antidepressant-like activity in C57BL/6J mouse assessed as decrease in immobility time at 1.25 mg/kg measured during 6 mins session by tail suspension test; assay type: functional, organism-based; method in brief: as §2
[15] = target: T2, 5-hydroxytryptamine receptor 7; experiment: Antagonist activity at human 5-HT7b receptor expressed in HEK293 cells assessed as inhibition of 5-CT induced cAMP accumulation after 30 mins by LANCE based TR-FRET assay; assay type: functional, cell-based
Method in brief: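 Stable 5-HT7 HEK293 cells in DMEM with 10% dialysed FBS and G418, harvested at 90% confluence, washed in warm PBS, and resuspended in HBSS/5 mM HEPES/0.5 mM IBMX/0.1% BSA. Compound incubated with cells for 30 min at room temperature against 5-CT (10 nM). Cells lysed with Eu-cAMP/ULight-anti-cAMP for 1 h at room temperature, then LANCE cAMP read-out. Triplicate at 8 concentrations.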

[16] = tested on: Rattus norvegicus; experiment: Cognitive enhancement effect in Sprague-Dawley rat memory impairment model assessed as reversal of natural forgetting impairment administered ip 30 mins prior to test measured after 24 hrs by novel object recognition test; assay type: functional, organism-based
Method in brief: (§6)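 Male Sprague–Dawley rats (about 250 g), handled and acclimatized. Habituated to an open field arena (25 lx) for 5 min, 24 h before testing. Two 3-min trials (T1, T2) separated by a 24 h inter-trial interval. Drug given i.p. 30 min before T1. Object exploration video-tracked; discrimination index = (EB−EA)/(EA+EB).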

[17] = target: Sodium-dependent serotonin transporter (Homo sapiens) (UniProt P31645); experiment: Displacement of [3H]imipramine from recombinant human SERT at 1 uM after 60 mins by scintillation counting analysis relative to control; method in brief: as §1
Sodium-dependent serotonin transporter (Homo sapiens), sequence (P31645 whole entry, looked up): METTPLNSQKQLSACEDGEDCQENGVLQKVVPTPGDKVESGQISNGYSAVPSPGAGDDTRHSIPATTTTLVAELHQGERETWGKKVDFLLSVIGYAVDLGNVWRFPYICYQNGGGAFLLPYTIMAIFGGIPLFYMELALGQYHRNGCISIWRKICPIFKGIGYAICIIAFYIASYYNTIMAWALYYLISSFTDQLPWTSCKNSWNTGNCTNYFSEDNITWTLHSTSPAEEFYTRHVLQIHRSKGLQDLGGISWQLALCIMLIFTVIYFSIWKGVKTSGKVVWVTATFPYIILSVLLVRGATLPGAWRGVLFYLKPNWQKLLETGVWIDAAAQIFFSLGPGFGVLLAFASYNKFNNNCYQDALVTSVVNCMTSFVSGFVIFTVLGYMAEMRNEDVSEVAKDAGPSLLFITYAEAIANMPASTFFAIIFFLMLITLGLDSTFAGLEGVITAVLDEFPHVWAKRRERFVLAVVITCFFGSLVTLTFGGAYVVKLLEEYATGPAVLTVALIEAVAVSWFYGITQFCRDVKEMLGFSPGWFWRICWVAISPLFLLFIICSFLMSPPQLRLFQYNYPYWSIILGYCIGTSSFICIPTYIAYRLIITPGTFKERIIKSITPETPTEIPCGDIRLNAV

[18] = target: D(2) dopamine receptor (Homo sapiens, UniProt P14416); experiment: Displacement of [3H]-Raclopride from human dopamine D2L receptor expressed in HEK293 or CHO-K1 cells after 1 hr by microbeta counting analysis; assay type: cell-based; method in brief: as §3
D(2) dopamine receptor, sequence (P14416 whole entry): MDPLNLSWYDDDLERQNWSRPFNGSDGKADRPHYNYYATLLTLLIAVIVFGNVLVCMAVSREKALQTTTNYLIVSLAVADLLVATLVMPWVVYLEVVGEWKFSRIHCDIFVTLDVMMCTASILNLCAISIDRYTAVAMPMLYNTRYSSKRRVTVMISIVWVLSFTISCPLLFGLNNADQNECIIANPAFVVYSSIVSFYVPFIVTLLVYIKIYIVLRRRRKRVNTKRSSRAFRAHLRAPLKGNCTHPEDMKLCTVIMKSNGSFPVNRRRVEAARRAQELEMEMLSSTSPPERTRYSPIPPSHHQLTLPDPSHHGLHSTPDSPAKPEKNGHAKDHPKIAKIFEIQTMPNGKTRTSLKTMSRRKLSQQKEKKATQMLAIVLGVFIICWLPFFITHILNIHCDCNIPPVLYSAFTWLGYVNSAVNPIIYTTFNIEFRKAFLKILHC

[19] = target: Sodium-dependent dopamine transporter (Homo sapiens) (UniProt Q01959); experiment: Displacement of [3H]BTCP from recombinant human DAT at 1 uM after 120 mins by scintillation counting analysis relative to control; method in brief: as §1
Sodium-dependent dopamine transporter (Homo sapiens), sequence (Q01959 whole entry): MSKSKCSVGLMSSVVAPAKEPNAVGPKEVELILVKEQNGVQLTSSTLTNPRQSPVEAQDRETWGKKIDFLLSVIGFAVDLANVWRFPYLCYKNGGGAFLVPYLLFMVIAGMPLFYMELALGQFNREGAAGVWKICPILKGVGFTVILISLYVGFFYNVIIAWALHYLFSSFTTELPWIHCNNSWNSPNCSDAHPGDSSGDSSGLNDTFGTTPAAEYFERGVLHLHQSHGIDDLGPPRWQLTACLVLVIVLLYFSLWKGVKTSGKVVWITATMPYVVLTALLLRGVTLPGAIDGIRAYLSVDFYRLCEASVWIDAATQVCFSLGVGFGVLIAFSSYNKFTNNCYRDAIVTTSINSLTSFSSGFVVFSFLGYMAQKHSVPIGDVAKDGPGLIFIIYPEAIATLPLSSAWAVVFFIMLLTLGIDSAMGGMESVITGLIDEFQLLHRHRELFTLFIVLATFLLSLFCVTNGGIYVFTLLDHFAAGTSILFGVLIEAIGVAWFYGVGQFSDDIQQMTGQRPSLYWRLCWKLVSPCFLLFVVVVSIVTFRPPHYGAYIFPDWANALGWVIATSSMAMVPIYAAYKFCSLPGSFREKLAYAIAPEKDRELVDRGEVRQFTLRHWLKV

[20] = target: Sodium-dependent noradrenaline transporter (Homo sapiens) (UniProt P23975); experiment: Displacement of [3H]nisoxetine from recombinant human NET at 1 uM after 120 mins by scintillation counting analysis relative to control; method in brief: as §1
Sodium-dependent noradrenaline transporter (Homo sapiens), sequence (P23975 whole entry): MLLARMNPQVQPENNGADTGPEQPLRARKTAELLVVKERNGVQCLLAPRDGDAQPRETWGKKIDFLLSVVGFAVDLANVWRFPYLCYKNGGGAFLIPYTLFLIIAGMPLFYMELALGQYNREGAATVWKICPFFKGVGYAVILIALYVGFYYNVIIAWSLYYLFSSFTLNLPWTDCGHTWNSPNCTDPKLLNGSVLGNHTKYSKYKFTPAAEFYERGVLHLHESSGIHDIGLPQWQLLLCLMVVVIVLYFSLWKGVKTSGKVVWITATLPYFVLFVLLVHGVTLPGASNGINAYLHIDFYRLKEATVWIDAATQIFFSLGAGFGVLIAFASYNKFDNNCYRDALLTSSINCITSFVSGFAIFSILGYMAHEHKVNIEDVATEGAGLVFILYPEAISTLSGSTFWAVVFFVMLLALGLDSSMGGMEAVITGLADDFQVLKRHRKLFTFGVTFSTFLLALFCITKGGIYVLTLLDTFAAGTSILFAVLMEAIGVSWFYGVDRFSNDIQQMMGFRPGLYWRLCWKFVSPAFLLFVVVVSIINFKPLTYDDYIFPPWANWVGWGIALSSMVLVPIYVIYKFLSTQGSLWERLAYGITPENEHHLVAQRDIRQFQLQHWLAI

[21] = tested on: Mus musculus; experiment: Antidepressant-like activity in Swiss albino mouse assessed as decrease in immobility time at 10 mg/kg measured during last 4 mins of 6 mins test by forced swim test relative to control; assay type: functional; design: scale not given: the % may be the effect or the level left; method in brief: as §5
[22] = tested on: Mus musculus; experiment: Antidepressant-like activity in C57BL/6J mouse at 2.5 mg/kg measured during 6 mins session by tail suspension test; assay type: functional, organism-based; method in brief: as §2
[23] = tested on: Rattus norvegicus; experiment: Cognitive enhancement effect in Sprague-Dawley rat memory impairment model assessed as reversal of natural forgetting impairment at 1 mg/kg, ip administered 30 mins prior to test measured after 24 hrs by novel object recognition test; assay type: functional, organism-based; method in brief: as §6
[24] = tested on: Mus musculus; experiment: Antidepressant-like activity in C57BL/6J mouse assessed as decrease in immobility time at 5 to 20 mg/kg measured during 6 mins session by tail suspension test; assay type: functional, organism-based
Method in brief: (§7)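 C57BL/6J male mice (22–26 g), 7–9 per group. Escitalopram in distilled water, i.p. at 10 ml/kg, 30 min before test. Tail suspension on a strain gauge for 6 min, scoring fight force, episode count and immobility below a 0.20 N threshold. One-way ANOVA with Bonferroni.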

[25] = tested on: Mus musculus; experiment: Antidepressant-like activity in Swiss albino mouse assessed as decrease in immobility time at 0.625 mg/kg measured during last 4 mins of 6 mins test by forced swim test; assay type: functional, organism-based; method in brief: as §5
[26] = tested on: Mus musculus; experiment: Antidepressant-like activity in C57BL/6J mouse assessed as increase in average force of fights at 20 mg/kg measured during 6 mins session by tail suspension test; assay type: functional, organism-based; method in brief: as §7
[27] = tested on: Mus musculus; experiment: Antidepressant-like activity in Swiss albino mouse assessed as decrease in immobility time at 2.5 mg/kg measured during last 4 mins of 6 mins test by forced swim test relative to control; assay type: functional; design: scale not given: the % may be the effect or the level left; method in brief: as §5
[28] = tested on: Mus musculus; experiment: Antidepressant-like activity in Swiss albino mouse assessed as decrease in immobility time at 1.25 mg/kg measured during last 4 mins of 6 mins test by forced swim test relative to control; assay type: functional; design: scale not given: the % may be the effect or the level left; method in brief: as §5

Activity [1]: < 10% | Ki [4]: 1330 nM | Ratio Ki [6]: 40 | Ki [7]: 33 nM | Ki [12]: 295 nM | Ki [13]: 2110 nM | Kb [15]: 25 nM | Activity [17]: < 40% | Ki [18]: 343 nM | Activity [19]: < 40% | Activity [20]: < 40%
SMILES: O=S(=O)(NC1CCN(CC(O)COc2ccccc2-c2ccccc2)CC1)c1cccc(Cl)c1 (stereo not given)
Activity [2]: Active | Activity [3]: Active | Activity [5]: Active | Activity [8]: Non-Toxic | Activity [9]: Active | Activity [10]: 28 - 46% | Activity [11]: 25.4% | Activity [14]: Active | Activity [16]: Dose-dependent effect

Ki [4]: 742 nM | Ratio Ki [6]: 4 | Ki [7]: 213 nM
SMILES: CC(C)c1ccccc1OCC(O)CN1CCC(NS(=O)(=O)c2cccc(F)c2)CC1 (stereo not given)

Ki [4]: 696 nM | Ratio Ki [6]: 22 | Ki [7]: 32 nM
SMILES: CC(COc1ccccc1-c1ccccc1)N1CCC(NS(=O)(=O)c2cccc(Cl)c2)CC1 (stereo not given)

Ki [4]: 506 nM | Ratio Ki [6]: 5 | Ki [7]: 104 nM
SMILES: CC(C)c1ccccc1OCC(O)CN1CCC(NS(=O)(=O)c2ccc(F)cc2)CC1 (stereo not given)

The next lines start with the compound.

SMILES: CC1CCN(CC[C@H]2CCCN2S(=O)(=O)c2cccc(O)c2)CC1
Activity [21]: 31% | Activity [22]: Active | Activity [23]: Active

SMILES: CC(C)c1ccccc1OCC(C)N1CCC(NS(=O)(=O)c2cccc(F)c2)CC1 (stereo not given)
Ki [4]: 962 nM | Ratio Ki [6]: 6 | Ki [7]: 170 nM

SMILES: CN(C)CCC[C@@]1(c2ccc(F)cc2)OCc2cc(C#N)ccc21 [ESCITALOPRAM]
Activity [24]: Active | Activity [25]: inactive | Activity [26]: Active | Activity [27]: 34% | Activity [28]: 27%
